Data on four compounds can be found in ChEMBL document CHEMBL2396633, “Effects of cytoprotective antioxidants on lymphocytes from representative mitochondrial neurodegenerative diseases” (Bioorg Med Chem, 2013).

For assay [1], the species on record is Bos taurus. The assay can be described thus: Inhibition of NADH-ubiquinone oxidoreductase in bovine heart mitochondria after 5 mins by spectrophotometric analysis relative to control. The procedure, abridged:
(§1)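 Bovine heart submitochondrial particles, 12 µg, incubated 5 min at 39 °C with compound in 50 mM phosphate pH 7.4, 0.25 M sucrose, 1 mM MgCl₂, 2 mM KCN, plus antimycin A. Reaction started with 50 µM NADH and 50 µM coenzyme Q₁; NADH loss read at 340 nm. K_I derived. Mean of three experiments in triplicate.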

Assay [2] in a line: Inhibition of NADH-ubiquinone oxidoreductase in bovine heart mitochondria after 5 mins by spectrophotometric analysis. Set-up: species or system Bos taurus. The procedure, abridged:
as §1

The subject of assay [3] is GM15850. The assay can be described thus: Effect on total ATP level in Friedreich's ataxia disease patient GM15850 cells at 25 uM after 48 hrs by bioluminescence assay relative to control. The class given is functional, Homo sapiens. An outline of the steps: (§2)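 Lymphocytes were adapted to glucose-free RPMI with 25 mM galactose for at least one week. Cells at 2 × 10⁵ cells/mL were given compound at final 5, 10 or 25 µM for 48 h at 37 °C, 5% CO₂. Total intracellular ATP was measured by luciferase bioluminescence kit and expressed as % of untreated control.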

Assay [4] concerns GM15850. The assay can be described thus: Effect on total ATP level in Friedreich's ataxia disease patient GM15850 cells at 10 uM after 48 hrs by bioluminescence assay relative to control. The class given is functional, Homo sapiens. The procedure, abridged: as §2
Assay [5] deals with GM15850. Briefly: Effect on total ATP level in Friedreich's ataxia disease patient GM15850 cells at 5 uM after 48 hrs by bioluminescence assay relative to control. The class given is functional, Homo sapiens. The procedure, abridged:
as §2

Assay [6] can be described thus: Effect on total ATP level in Leber's optic atrophy disease patient GM10744 cells at 25 uM after 48 hrs by bioluminescence assay relative to control. The class given is functional, Homo sapiens. An outline of the steps: as §2
Assay [7] is described as follows: Effect on total ATP level in Leber's optic atrophy disease patient GM10744 cells at 10 uM after 48 hrs by bioluminescence assay relative to control. The class given is functional, Homo sapiens. The procedure, abridged: as §2
Assay [8] can be described thus: Effect on total ATP level in Leber's optic atrophy disease patient GM10744 cells at 5 uM after 48 hrs by bioluminescence assay relative to control. The class given is functional, Homo sapiens. An outline of the steps:
as §2

A short description of assay [9]: Effect on total ATP level in CoQ10-deficient human GM17932 cells at 25 uM after 48 hrs by bioluminescence assay relative to control. The assay is classed as functional. The procedure, abridged: as §2
Assay [10] is described as follows: Effect on total ATP level in CoQ10-deficient human GM17932 cells at 10 uM after 48 hrs by bioluminescence assay relative to control. The assay is classed as functional. An outline of the steps: as §2
Assay [11] is described as follows: Effect on total ATP level in CoQ10-deficient human GM17932 cells at 5 uM after 48 hrs by bioluminescence assay relative to control. The class given is functional. An outline of the steps: as §2
The species entered for assay [12] is Homo sapiens. The assay can be described thus: Antioxidant activity in Leber's optic atrophy disease patient GM10744 cells assessed as suppression of diethyl maleate-induced ROS generation at 0.025 to 2.5 uM preincubated for 18 hrs prior to diethyl maleate-challenge measured after 1 hr by FACS flow cytometric analysis in presence of DCFH-DA. The assay is classed as functional. An outline of the steps:
(§3)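 Lymphocytes (Coriell, RPMI with 15% FBS) or CCRF-CEM cells (RPMI with 10% FBS), 2.5 × 10⁵ cells/mL, exposed to compounds for 18 h at 37 °C, then 5 mM diethyl maleate for 1 h. Cells washed in PBS, loaded with 10 µM DCFH-DA in PBS/10 mM glucose for 25 min at 37 °C in the dark. DCF read by flow cytometry (488 nm excitation, 530 nm emission). Mean ± S.E.M., three experiments in duplicate.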
A general note: In flow cytometry, cells or beads pass a laser one at a time.

The species named for assay [13] is Homo sapiens. Briefly: Antioxidant activity in Alzheimer's disease patient AG06849 cells assessed as suppression of diethyl maleate-induced ROS generation at 0.025 to 2.5 uM preincubated for 18 hrs prior to diethyl maleate-challenge measured after 1 hr by FACS flow cytometric analysis in presence of DCFH-DA. The assay is classed as functional. An outline of the steps:
as §3

The test system of assay [14] is CCRF-CEM. The assay can be described thus: Antioxidant activity in human CCRF-CEM cells assessed as suppression of diethyl maleate-induced ROS generation at 0.25 uM preincubated for 18 hrs prior to diethyl maleate-challenge measured after 1 hr by FACS flow cytometric analysis in presence of DCFH-DA. The assay is classed as functional, cell-based. An outline of the steps: as §3

Assay [15] has as its system CCRF-CEM. The assay can be described thus: Antioxidant activity in human CCRF-CEM cells assessed as suppression of diethyl maleate-induced ROS generation at 2.5 uM preincubated for 18 hrs prior to diethyl maleate-challenge measured after 1 hr by FACS flow cytometric analysis in presence of DCFH-DA. The assay is classed as functional, cell-based. An outline of the steps:
as §3

The test system of assay [16] is CCRF-CEM. The assay can be described thus: Antioxidant activity in human CCRF-CEM cells assessed as suppression of diethyl maleate-induced ROS generation preincubated for 18 hrs prior to diethyl maleate-challenge measured after 1 hr by FACS flow cytometric analysis in presence of DCFH-DA. The assay is classed as functional, cell-based. The procedure, abridged:
as §3

For assay [17], the species on record is Bos taurus. Briefly: Inhibition of NADH oxidase activity of bovine heart mitochondrial […] at 5 uM after 5 mins by spectrophotometric analysis relative to control; values are per cent of control.
The species named for assay [18] is Bos taurus. The assay can be described thus: Inhibition of NADH oxidase activity of bovine heart mitochondrial […] at 1 uM after 5 mins by spectrophotometric analysis relative to control; values are per cent of control.
The species entered for assay [19] is Bos taurus. Briefly: Inhibition of NADH oxidase activity of bovine heart mitochondrial […] at 10 uM after 5 mins by spectrophotometric analysis relative to control; values are per cent of control.
The test system of assay [20] is CCRF-CEM. The assay can be described thus: Cytoprotective activity against diethyl maleate-induced oxidative stress in human CCRF-CEM cells assessed as cell viability at 0.5 uM preincubated for 15 hrs prior to diethyl maleate-challenge measured after 6 hrs by hemocytometer-based assay. The assay is classed as functional. The procedure, abridged: (§4)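 Cells seeded at 5 × 10⁵ cells/mL, preincubated with 0.5 or 2.5 µM compound at 37 °C, 5% CO₂, then given 5 mM diethyl maleate for 6 h. Viable cells counted by trypan blue exclusion on a hemocytometer. Viability expressed as % of untreated control. Three independent experiments in triplicate, mean ± S.E.M.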

The species named for assay [21] is Homo sapiens. The assay can be described thus: Cytoprotective activity against diethyl maleate-induced oxidative stress in Parkinson's disease patient GM15010 cells assessed as cell viability at 0.5 uM preincubated for 15 hrs prior to diethyl maleate-challenge measured after 6 hrs by hemocytometer-based assay. The class given is functional. An outline of the steps: as §4

The species entered for assay [22] is Homo sapiens. The assay can be described thus: Cytoprotective activity against diethyl maleate-induced oxidative stress in Leigh's syndrome patient GM13740 cells assessed as cell viability at 0.5 uM preincubated for 15 hrs prior to diethyl maleate-challenge measured after 6 hrs by hemocytometer-based assay. The assay is classed as functional. An outline of the steps:
as §4

The species entered for assay [23] is Homo sapiens. Briefly: Cytoprotective activity against diethyl maleate-induced oxidative stress in Alzheimer's disease patient AG06849 cells assessed as cell viability at 0.5 uM preincubated for 15 hrs prior to diethyl maleate-challenge measured after 6 hrs by hemocytometer-based assay. The class given is functional. An outline of the steps: as §4
For assay [24], the system named is GM15850. Briefly: Cytoprotective activity against diethyl maleate-induced oxidative stress in Friedreich's ataxia disease patient GM15850 cells assessed as cell viability at 0.5 uM preincubated for 15 hrs prior to diethyl maleate-challenge measured after 6 hrs by hemocytometer-based assay. The assay is classed as functional. As to conditions: Homo sapiens. The procedure, abridged: as §4

The species named for assay [25] is Homo sapiens. Briefly: Cytoprotective activity against diethyl maleate-induced oxidative stress in Leber's optic atrophy disease patient GM10744 cells assessed as cell viability at 0.5 uM preincubated for 15 hrs prior to diethyl maleate-challenge measured after 6 hrs by hemocytometer-based assay. The assay is classed as functional. The procedure, abridged:
as §4

Assay [26] relates to CCRF-CEM. The assay can be described thus: Antioxidant activity in human CCRF-CEM cells assessed as suppression of diethyl maleate-induced ROS generation at 0.25 to 2.5 uM preincubated for 18 hrs prior to diethyl maleate-challenge measured after 1 hr by FACS flow cytometric analysis in presence of DCFH-DA. The class given is functional, cell-based. The procedure, abridged:
as §3

Calls of active or inactive are those of the source. No cut-off for these calls is given here. A value given as a limit tells only on which side of the number the result lay.

In general, IC50 refers to the concentration at which inhibition is half-maximal. Low readings indicate higher potency, high ones lower potency. A word on the Ki: it is the equilibrium dissociation constant of an inhibitor or competing ligand from its target. Low readings indicate tighter binding, high ones weaker binding. In general, residual activity refers to the signal under treatment as a percentage of the control signal. Turning to `Cc1nc(N(C)C)nc(CCCCCCCCCCO)c1O`, in assay [1], the Imax was 85%. Besides, in assay [2], the IC50 was 1000 nM. This compound also returned an inhibition constant (Ki) in assay [2] of 700 nM. For the same compound, the Activity in assay [3] amounted to 27.7%; in [4] it was 46.3%; in [5] it was 77.2%; in [6] it was 20.7%; in assay [7], 45.6%; in [8], 75.5%. Moreover, the Activity in [9] is 46.4%; in [10], 86.1%; in [11] it was 98.8%; in assay [16], “Dose-dependent effect”. For the same compound, the result in [12], in assay [13], in assay [14] and in assay [15] was Active. Further, the residual activity in assay [17] is 22%; in [18], 50%; in assay [19] it was 15%.

As to `CCCCCCCCCCC1=C(C)C(=O)C(OC)=C(OC)C1=O` [DECYLUBIQUINONE], the result in [20], in [21], in [22], in assay [23], in assay [24] and in assay [25] was Active. The outcome in assay [12], in assay [13], in assay [14] and in [15] was Active. In assay [2], the IC50 was > 200000 nM. The Ki in assay [2] is > 200000 nM. The Activity in assay [3] was found to be 62.7%; in [4], 76.4%; in assay [5] it was 92.8%; in assay [6], 47%; in [7], 63.4%; in assay [8], 75.1%. Besides, the Activity in assay [9] was 71.1%; in [10], 86.2%; in assay [11], 100%; in assay [16], “Dose-dependent effect”. The figures for the residual activity in [17], in assay [18] and in [19] were 82.4%, 93% and 61.5%, respectively.

With `CCCCCCCCCCc1nc(N(C)C)nc(C)c1O`, the result in assay [20], in assay [21], in [22], in assay [23], in assay [24] and in [25] was Active. The result in assay [12], in assay [13] and in assay [26] was Active. In assay [1], the Imax stood at 88%. In assay [2], half-maximal inhibition (IC50) required 2000 nM. The compound further showed a Ki in assay [2] of 1400 nM. The Activity was found to be 42.2% in assay [3]; 74.4% in assay [4]; 83.3% in assay [5]; 40.6% in [6]; 75% in assay [7]; 95.6% in assay [8]. Also, the Activity was 72.4% in assay [9], 97.1% in assay [10], 105.2% in [11] and “Dose-dependent effect” in assay [16]. In addition, the residual activity in assay [17] was found to be 17.7%; in [18] it was 35.4%; in assay [19] it was 3.9%.

On to `CCCCCCCCCCCCCCCCc1nc(N(C)C)nc(C)c1O`, for which the result in assay [20], in assay [21], in assay [22], in [23], in assay [24] and in assay [25] was Active. Further, the outcome in assay [12], in [13] and in [26] was Active. The same compound had an Imax in [1] of 84%. Further, 198000 nM corresponded to half-maximal inhibition in assay [2] (IC50). This compound also returned a Ki in assay [2] of 141000 nM. Also, the Activity stood at 74.7% in [3]; 90.3% in assay [4]; 95.3% in assay [5]; 83.4% in assay [6]; 95.6% in assay [7]; 102.7% in assay [8]. Also, the Activity is 95% in assay [9], 103% in [10], 108.2% in assay [11] and “Dose-dependent effect” in [16]. Further, the residual activity is 88.6% in assay [17], 96.2% in assay [18] and 76.9% in assay [19].
